Screening results: PubChem, Broad Institute
IDH1 R132H inh – inhibitors of human IDH1 R132H; inhibition, % at 10 µM; AID 624101; IDH1 R132H reductase, diaphorase/resazurin fluorescence, 60 min; hit rate 0.18% among 70,000; in the data active = inhibition above about 34%; inconclusive = no clear call, values can overlap the other calls; inactive = below about 11%
T cruzi growth-1 – inhibitors of T. cruzi proliferation. AID 624255. inhibition, % at 8.34 µM. hit rate 5.9% among 77,000. T. cruzi beta-gal in NIH3T3, GalScreen luminescence, 90 h;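 active = mean inhibition above about 93%, with at least 55% of replicates each passing it, limit read from the data, passing the limit was not always enough; inconclusive = only one of those two conditions holds; inactive = neither condition holds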
GASC1 inh – inhibitors of human demethylase GASC-1 KDM4C; Q9H3R0; GST-KDM4C 2-372, H3K9me3 peptide, LANCE TR-FRET; inhibition, % at 12.5 µM; hit rate 0.15% among 96,000;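 active = mean replicate inhibition above about 25%, with at least 55% of replicates also reaching it, limit read from the data, passing the limit was not always enough; inconclusive = only one of those two conditions met; inactive = neither condition met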
Target sequence (Q9H3R0 2-372 limits assumed): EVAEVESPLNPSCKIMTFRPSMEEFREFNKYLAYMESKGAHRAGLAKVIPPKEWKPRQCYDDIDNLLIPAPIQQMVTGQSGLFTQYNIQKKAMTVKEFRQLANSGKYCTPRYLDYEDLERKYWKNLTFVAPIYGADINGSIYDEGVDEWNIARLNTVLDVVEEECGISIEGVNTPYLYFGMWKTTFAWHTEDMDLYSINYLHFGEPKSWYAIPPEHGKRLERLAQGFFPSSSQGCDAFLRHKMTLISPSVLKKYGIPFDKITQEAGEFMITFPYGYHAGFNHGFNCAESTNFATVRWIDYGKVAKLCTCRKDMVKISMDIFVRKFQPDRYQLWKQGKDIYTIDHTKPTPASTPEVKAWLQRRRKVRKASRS
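System: N-terminal GST-fused human GASC-1 (KDM4C) fragment, residues 2-372; amount: enzyme final amount 10 nM; incubation: reaction 30 min RT, detection step 1 h RT; medium: HEPES buffer, pH 7.5, plus ascorbate; technique: LANCE TR-FRET, Eu antibody, ULight-streptavidin, EDTA, ex 340 nm, em 618/671 nm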
Pf Dd2 inh – blocks growth of Plasmodium falciparum Dd2 parasites; P. falciparum Dd2 growth, SYBR Green, 72 h; stronger effect = lower value; activity change, % at 10 µM; hit rate 2.3% among 94,000; in the data active = activity change below about -80%; inconclusive = no clear call, values can overlap the other calls
T cruzi growth-2 – blocks T. cruzi growth in NIH3T3 host cells; shares compounds with T cruzi growth-1; T. cruzi beta-gal in NIH3T3, GalScreen luminescence, 90 h; inhibition, % at 8.35 µM; hit rate 72% among 5,600;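 active = mean replicate inhibition above about 95% and at least 55% of replicates individually reaching it, limit read from the data; inconclusive = only one of the two criteria is met; inactive = neither criterion is met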
T cruzi growth-3 – inhibitors of T. cruzi proliferation; hit rate 21% among 5,600; shares compounds with T cruzi growth-1; T. cruzi beta-gal in NIH3T3, GalScreen luminescence, 90 h; AID 651740; inhibition, % at 2.09 µM;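 active = mean inhibition above about 95%, with at least 55% of replicates also reaching it, limit read from the data; inconclusive = meets just one of the two conditions; inactive = meets neither condition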
NIH3T3 tox – kills mouse NIH/3T3 fibroblasts; hit rate 14% among 5,600; cytotoxicity (signal decrease), % at 8.35 µM; AID 651742; NIH/3T3 viability, CellTiter-Glo ATP luminescence, 90 h; shares compounds with T cruzi growth-1;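 active = mean signal decrease across replicates above about 35% based on untreated-well scatter, with enough replicates individually passing, limit read from the data; inconclusive = no rule stated though some were filed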
NIH3T3 tox 2 – cytotoxicity in mouse NIH/3T3 fibroblasts; NIH/3T3 viability, CellTiter-Glo ATP luminescence, 90 h; AID 651744; inhibition, % at 24.9 µM; shares compounds with T cruzi growth-1; hit rate 56% among 5,600;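 active = mean loss of cell viability signal at or above a set limit, and enough replicates individually reaching it; inconclusive = meets only the mean limit or only the replicate share; inactive = meets neither condition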
A number is an active result; - = inactive; ? = inconclusive; . = no result shown. Compounds with a hit are over-represented: about 5.8% of the library has one in this group of screens.

SMILES	IDH1 R132H inh	T cruzi growth-1	GASC1 inh	Pf Dd2 inh	T cruzi growth-2	T cruzi growth-3	NIH3T3 tox	NIH3T3 tox 2
O=C(c1ccccc1F)N1CC[C@H]2[C@H](CO)Nc3ccc(-c4ccc(F)cc4)cc3[C@H]21	.	99	-	-	101	99	-	95
O=C(C[C@H]1CC[C@@H]2[C@H](COC[C@H](O)CN2Cc2ccc(Oc3ccccc3)cc2)O1)Nc1nccs1	.	133	-	-	103	-	-	52
CCN1[C@H](C(=O)Nc2nccs2)[C@@H](CO)[C@@H]2Cn3c(ccc(-c4ccccc4OC)c3=O)[C@@H]21	.	-	-	-	.	.	.	.
CCc1csc(N2[C@@H](C#N)[C@H](c3ccc(-c4ccc(F)cc4)cc3)[C@@H]2CO)n1	.	105	-	-	102	-	-	-
CC(C)NC(=O)N1[C@@H]2CN(C(=O)c3ccccn3)c3ccccc3[C@@H]2[C@@H]1CO	.	-	-	-	.	.	.	.
C[C@H]1CN([C@@H](C)CO)C(=O)c2cccc(NC(=O)Nc3cccc4ccccc34)c2O[C@H]1CN(C)C(=O)Nc1ccc(F)cc1	-	116	-	-	109	-	-	?
O=C(Nc1ccccc1F)N1CCCCN2[C@H](CO)[C@H](c3ccc(C4=CCCC4)cc3)[C@@H]2C1	.	109.9	-	-	109.3	-	-	-
C[C@@H]1CCCCO[C@@H](CN(C)Cc2ccccc2)[C@H](C)CN([C@@H](C)CO)C(=O)c2cc(NS(=O)(=O)c3ccc(Cl)cc3)ccc2O1	.	110	-	-	102	-	-	100
C[C@H]1CN([C@@H](C)CO)C(=O)c2c(c3ccccc3n2C)-c2ccccc2CO[C@H]1CN(C)Cc1ccc(C(F)(F)F)cc1	.	.	-	?	.	.	.	.
COc1ccc(NC(=O)Nc2ccc3c(c2)C(=O)N([C@@H](C)CO)C[C@@H](C)[C@H](CN(C)Cc2ccccc2)OCCCC[C@@H](C)O3)cc1	-	97.9	-	-	110.5	-	-	-
OC[C@H]1[C@@H](c2ccc(-c3ccccc3)cc2)[C@H]2CN(Cc3cncnc3)CCCCN21	.	-	-	-	.	.	.	.
CC(C)NC(=O)Nc1cccc2c1O[C@H](CN(C)C(=O)Nc1ccc3c(c1)OCO3)[C@@H](C)CN([C@@H](C)CO)C2=O	-	-	-	-	.	.	.	.
C[C@@H]1CCCCO[C@@H](CN(C)Cc2ccc(C(F)(F)F)cc2)[C@@H](C)CN([C@@H](C)CO)C(=O)c2cc(NC(=O)Nc3ccc4c(c3)OCO4)ccc2O1	-	-	-	-	.	.	.	.
C[C@@H]1CN([C@H](C)CO)S(=O)(=O)c2ccc(C3=CCCC3)cc2O[C@@H]1CN(C)C(=O)C1CCCCC1	.	115	-	-	102	-	?	-
COc1ccc(C#Cc2ccc([C@@H]3[C@@H](CO)N4CCCCN(C(=O)Nc5ccc(F)cc5)C[C@@H]34)cc2)cc1	.	112	-	-	102	106	-	104
CCS(=O)(=O)N1CC2(C1)[C@@H](c1ccccc1)[C@@H](CO)N2C(=O)c1ccccc1	.	.	-	-	.	.	.	.
C[C@H](CO)N1C[C@H](C)[C@@H](CN(C)C(=O)Nc2cccc3ccccc23)OCCCC[C@H](C)Oc2ccc(NS(=O)(=O)c3ccc(F)cc3)cc2C1=O	.	105	-	-	106	?	-	-
COc1cccc(C#Cc2ccc3c(c2)O[C@H](CN(C)C(C)=O)[C@@H](C)CN([C@@H](C)CO)S3(=O)=O)c1	-	?	-	-	102	-	-	49
C[C@H]1CN([C@@H](C)CO)C(=O)c2cc(NC(=O)Nc3ccc4c(c3)OCO4)ccc2O[C@H]1CN(C)Cc1ccc(Oc2ccccc2)cc1	-	117	-	-	109	-	-	41
C[C@H](CO)N1C[C@H](C)[C@@H](CN(C)CC2CCCCC2)OCc2ccccc2-c2c(n(C)c3ccccc23)C1=O	.	.	-	-	.	.	.	.
O=C(CC1CC1)Nc1ccc2c(c1)[C@H]1C[C@H](CC(=O)N3CCCCC3)O[C@H](CO)[C@H]1O2	-	-	-	-	.	.	.	.
CC(C)CC#Cc1cnc2c(c1)C(=O)N([C@H](C)CO)C[C@@H](C)[C@H](CN(C)Cc1ccccc1F)O2	-	?	-	-	106	-	-	76
CC(C)NC(=O)Nc1ccc2c(c1)C(=O)N([C@@H](C)CO)C[C@@H](C)[C@H](CN(C)C(=O)NC1CCCCC1)OCCCC[C@@H](C)O2	-	97	-	-	-	-	-	-
C[C@H](CO)N1C[C@H](C)[C@@H](CN(C)C(=O)CN(C)C)Oc2cc(C#CCN(C)C)ccc2S1(=O)=O	-	-	-	-	.	.	.	.
CCc1nc(N2[C@@H](C#N)[C@H](c3ccccc3-c3ccccc3F)[C@@H]2CO)sc1C	.	.	-	-	.	.	.	.
SMILES	IDH1 R132H inh	T cruzi growth-1	GASC1 inh	Pf Dd2 inh	T cruzi growth-2	T cruzi growth-3	NIH3T3 tox	NIH3T3 tox 2
C[C@@H]1CCCCO[C@@H](CN(C)S(=O)(=O)c2ccc(Cl)cc2)[C@@H](C)CN([C@@H](C)CO)C(=O)c2cc(NC(=O)Nc3ccc4c(c3)OCO4)ccc2O1	.	96.6	-	-88.4	104.6	-	-	-
COc1cccc(C(=O)Nc2ccc3c(c2)OC[C@@H](C)N(CCc2ccccc2)C[C@@H](C)[C@@H](OC)CN(C)C3=O)c1	-	-	-	-	.	.	.	.
CN(C)C(=O)c1cccc(-c2ccc3c(c2)[C@@H]2[C@@H](CCN2C(=O)C2CC2)[C@H](CO)N3)c1	.	-	-	-	.	.	.	.
O=C(Nc1ccc(F)cc1)N1CCCCN2[C@H](CO)[C@H](c3ccc(C4=CCCCC4)cc3)[C@@H]2C1	.	118.2	-	-	106.5	98.1	-	63.0
COc1cccc(C#Cc2cnc3c(c2)C(=O)N([C@H](C)CO)C[C@@H](C)[C@H](CN(C)C)O3)c1	-	102.1	-	-	102.1	-	-	105.3
COCC#Cc1ccc([C@H]2[C@H]3CN(C(=O)C4CCCCC4)CC(=O)N3[C@H]2CO)cc1	.	.	-	-	.	.	.	.
C[C@@H]1CCCCO[C@H](CN(C)C(=O)Nc2ccc(F)cc2)[C@H](C)CN([C@@H](C)CO)C(=O)c2cc(NC(=O)Cc3ccccc3)ccc2O1	-	103	-	-82	104	-	-	-
CCCC#Cc1cnc2c(c1)C(=O)N([C@H](C)CO)C[C@H](C)[C@@H](CN(C)Cc1ccccc1F)O2	-	-	-	-	.	.	.	.
C[C@H](CO)N1C[C@H](C)[C@@H](CN(C)Cc2ccccn2)Oc2cc(C#CCN(C)C)ccc2S1(=O)=O	-	?	-	-	.	.	.	.
CC(=O)Nc1ccc2c(c1)C(=O)N(C)[C@@H]1CC[C@@H](CC(=O)NCC3CCCCC3)O[C@H]1CO2	.	99.1	-	-	-	-	-	-
